Assay results reported in ChEMBL document CHEMBL4325920, “Discovery of Clinical Candidate BMS-823778 as an Inhibitor of Human 11β-Hydroxysteroid Dehydrogenase Type 1 (11β-HSD-1)” (ACS Med Chem Lett, 2018).
Blank lines part the entries; values can stand above or below the molecule they belong to.

What was measured:
[1] = target: 11-beta-hydroxysteroid dehydrogenase 1 (Homo sapiens, UniProt P28845); experiment: Inhibition of recombinant human 11beta-HSD1 expressed in HEK293 cell microsomes using [3H]cortisone as substrate after 4 hrs by homogeneous immuno-radiometric scintillation proximity assay; format: cell-based
11-beta-hydroxysteroid dehydrogenase 1 (Homo sapiens, UniProt P28845), sequence (P28845 whole entry): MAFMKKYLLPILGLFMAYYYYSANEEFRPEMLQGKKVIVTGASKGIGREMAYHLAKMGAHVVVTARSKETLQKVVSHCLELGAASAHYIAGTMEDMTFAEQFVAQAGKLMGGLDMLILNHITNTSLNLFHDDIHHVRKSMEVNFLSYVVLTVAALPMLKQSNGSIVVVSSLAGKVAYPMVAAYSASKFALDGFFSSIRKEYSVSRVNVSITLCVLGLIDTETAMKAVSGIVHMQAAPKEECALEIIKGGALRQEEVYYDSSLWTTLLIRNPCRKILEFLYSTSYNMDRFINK

[2] = target: 11-beta-hydroxysteroid dehydrogenase 1 (Mus musculus, UniProt P50172); experiment: Inhibition of recombinant mouse 11beta-HSD1 expressed in HEK293 cell microsomes using [3H]cortisone as substrate after 4 hrs by homogeneous immuno-radiometric scintillation proximity assay
11-beta-hydroxysteroid dehydrogenase 1 (Mus musculus, UniProt P50172), sequence (P50172 whole entry): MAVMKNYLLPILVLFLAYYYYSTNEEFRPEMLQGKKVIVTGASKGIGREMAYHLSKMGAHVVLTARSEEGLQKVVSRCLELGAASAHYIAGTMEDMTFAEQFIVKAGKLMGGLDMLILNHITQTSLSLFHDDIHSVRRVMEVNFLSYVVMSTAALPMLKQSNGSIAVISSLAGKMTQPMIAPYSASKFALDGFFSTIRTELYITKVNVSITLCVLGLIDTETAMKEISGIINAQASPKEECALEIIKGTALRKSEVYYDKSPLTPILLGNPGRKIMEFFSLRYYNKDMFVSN

[3] = target: T1, Nuclear receptor subfamily 1 group I member 2 (Homo sapiens, UniProt O75469); experiment: Activation of PXR (unknown origin); format: ADME
T1 sequence (O75469 whole entry): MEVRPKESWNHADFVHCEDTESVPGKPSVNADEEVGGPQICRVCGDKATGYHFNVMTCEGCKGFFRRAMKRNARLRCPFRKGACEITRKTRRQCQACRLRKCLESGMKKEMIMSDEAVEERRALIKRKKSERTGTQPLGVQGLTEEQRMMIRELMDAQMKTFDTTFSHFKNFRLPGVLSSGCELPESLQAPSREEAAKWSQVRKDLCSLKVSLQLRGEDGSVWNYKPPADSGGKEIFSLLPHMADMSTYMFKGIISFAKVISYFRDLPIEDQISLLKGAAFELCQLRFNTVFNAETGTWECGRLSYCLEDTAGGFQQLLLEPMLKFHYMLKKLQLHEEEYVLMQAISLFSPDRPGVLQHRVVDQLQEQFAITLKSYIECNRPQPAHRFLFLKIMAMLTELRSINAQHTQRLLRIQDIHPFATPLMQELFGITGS

[4] = Inhibition of recombinant cynomolgus monkey 11beta-HSD1 expressed in HEK293 cell microsomes using [3H]cortisone as substrate after 4 hrs by homogeneous immuno-radiometric scintillation proximity assay; set-up: species or system Macaca fascicularis
Mus musculus [5] = experiment: In-vivo inhibition of 11beta-HSD1 in po dosed diet induced obese mouse assessed as reduction in conversion of dehydrocorticosterone to corticosterone pretreated for 30 to 60 mins followed by dehydrocorticosterone addition and measured after 30 to 120 mins by enzyme immunosorbent assay; format: functional
Cynomolgus monkey = experiment: In-vivo inhibition of 11beta-HSD1 in po cynomolgus monkey assessed as reduction in conversion of dehydrocorticosterone to corticosterone pretreated for 30 to 60 mins followed by dehydrocorticosterone addition and measured after 30 to 120 mins by enzyme immunosorbent assay; format: functional; conditions: Macaca fascicularis
[6] = Selectivity ratio of ED50 for inhibition of 11beta-HSD1 in po dosed diet induced obese mouse to ED50 for inhibition of 11beta-HSD1 in po cynomolgus monkey; format: functional
Mus musculus [7] = experiment: Ex vivo inhibition of 11beta-HSD1 in diet induced obese mouse adipose tissue assessed as reduction in conversion of dehydrocorticosterone to corticosterone administered via oral gavage pretreated for 3 hrs followed by dehydrocorticosterone addition by LC-MS analysis; format: functional
Mus musculus [8] = experiment: Selectivity ratio of ED50 for inhibition of 11beta-HSD1 in po dosed diet induced obese mouse to ED50 for ex vivo inhibition of 11beta-HSD1 in diet induced obese mouse adipose tissue administered via oral gavage; format: functional
[9] = Oral bioavailability in Balb/C mouse at 10 mg/kg by LC-MS/MS analysis; format: ADME, organism-based; conditions: in vivo
Outline: (§1)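 Given orally as a homogenized suspension, to mouse and to cynomolgus monkey.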

[10] = Ratio of drug level in adipose tissue to plasma in diet induced obese mouse administered via oral gavage; format: ADME; conditions: adipose tissue and plasma
[11] = Volume of distribution at steady state in Balb/C mouse at 5 mg/kg, iv by LC-MS/MS analysis; format: ADME, organism-based; conditions: in vivo, read-out: Vdss
[12] = Volume of distribution at steady state in cynomolgus monkey at 1 mg/kg, iv by LC-MS/MS analysis; format: ADME, organism-based, Macaca fascicularis; conditions: in vivo, read-out: Vdss
[13] = Total plasma clearance in Balb/C mouse at 5 mg/kg, iv by LC-MS/MS analysis; format: ADME, organism-based
[14] = Total plasma clearance in cynomolgus monkey at 1 mg/kg, iv by LC-MS/MS analysis; format: ADME, organism-based, Macaca fascicularis
[15] = Oral bioavailability in cynomolgus monkey at 1.47 mg/kg by LC-MS/MS analysis; format: ADME, organism-based, Macaca fascicularis; conditions: in vivo; outline: as §1
[16] = Permeability of the compound by PAMPA; format: ADME; conditions: read-out: permeability
[17] = Protein binding in human plasma; format: ADME, cell-free; conditions: read-out: PPB (converted)
[18] = Protein binding in cynomolgus monkey plasma; format: ADME, cell-free, Macaca fascicularis; conditions: read-out: PPB (converted)
[19] = Protein binding in mouse plasma; format: ADME, cell-free; conditions: read-out: PPB (converted)
Cytochrome P450 3A4 = Cytochrome P450 3A4 (Homo sapiens, UniProt P08684); experiment: Inhibition of human CYP3A4; format: ADME
Cytochrome P450 3A4, sequence (P08684 whole entry): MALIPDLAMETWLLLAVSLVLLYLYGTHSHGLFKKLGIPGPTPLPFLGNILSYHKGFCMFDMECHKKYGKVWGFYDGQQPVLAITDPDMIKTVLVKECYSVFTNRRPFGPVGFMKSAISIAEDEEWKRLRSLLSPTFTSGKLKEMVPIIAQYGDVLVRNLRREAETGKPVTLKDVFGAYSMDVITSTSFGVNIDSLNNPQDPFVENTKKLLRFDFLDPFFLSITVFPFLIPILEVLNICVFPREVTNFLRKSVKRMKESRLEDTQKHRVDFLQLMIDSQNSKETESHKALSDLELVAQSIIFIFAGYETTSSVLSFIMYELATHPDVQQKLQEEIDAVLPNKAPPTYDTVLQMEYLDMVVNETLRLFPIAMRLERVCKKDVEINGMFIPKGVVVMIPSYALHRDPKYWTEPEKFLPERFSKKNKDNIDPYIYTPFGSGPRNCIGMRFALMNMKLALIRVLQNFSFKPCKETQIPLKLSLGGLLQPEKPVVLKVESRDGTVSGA

Cytochrome P450 2C9 = Cytochrome P450 2C9 (Homo sapiens, UniProt P11712); experiment: Inhibition of human CYP2C9; format: ADME
Cytochrome P450 2C9, sequence (P11712 whole entry): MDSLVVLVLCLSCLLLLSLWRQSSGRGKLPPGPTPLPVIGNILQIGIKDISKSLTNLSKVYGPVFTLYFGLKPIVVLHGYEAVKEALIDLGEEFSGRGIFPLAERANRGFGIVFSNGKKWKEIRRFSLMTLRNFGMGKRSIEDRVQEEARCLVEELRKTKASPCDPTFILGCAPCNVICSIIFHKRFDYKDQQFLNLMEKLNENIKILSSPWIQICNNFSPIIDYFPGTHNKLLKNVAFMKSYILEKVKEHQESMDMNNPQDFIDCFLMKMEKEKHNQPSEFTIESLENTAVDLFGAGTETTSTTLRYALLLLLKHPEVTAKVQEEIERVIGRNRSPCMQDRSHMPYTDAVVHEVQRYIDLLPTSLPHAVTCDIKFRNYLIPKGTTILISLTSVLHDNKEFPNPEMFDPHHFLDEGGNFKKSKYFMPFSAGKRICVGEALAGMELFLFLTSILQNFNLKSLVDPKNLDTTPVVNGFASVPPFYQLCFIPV

Cytochrome P450 2C19 = Cytochrome P450 2C19 (Homo sapiens, UniProt P33261); experiment: Inhibition of human CYP2C19; format: ADME
Cytochrome P450 2C19, sequence (P33261 whole entry): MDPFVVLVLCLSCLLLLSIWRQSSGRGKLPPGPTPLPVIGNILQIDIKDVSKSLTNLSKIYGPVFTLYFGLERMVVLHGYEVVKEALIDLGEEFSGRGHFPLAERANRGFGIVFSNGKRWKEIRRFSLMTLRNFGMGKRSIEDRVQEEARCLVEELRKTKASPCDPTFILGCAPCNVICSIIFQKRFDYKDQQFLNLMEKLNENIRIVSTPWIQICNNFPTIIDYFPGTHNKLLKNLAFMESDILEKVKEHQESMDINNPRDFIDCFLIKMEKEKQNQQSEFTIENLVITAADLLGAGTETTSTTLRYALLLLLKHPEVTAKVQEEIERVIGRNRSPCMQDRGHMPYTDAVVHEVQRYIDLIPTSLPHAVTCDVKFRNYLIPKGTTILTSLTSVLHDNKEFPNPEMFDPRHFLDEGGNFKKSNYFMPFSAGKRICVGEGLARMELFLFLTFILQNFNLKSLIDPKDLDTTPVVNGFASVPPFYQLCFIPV

Cytochrome P450 2D6 = Cytochrome P450 2D6 (Homo sapiens, UniProt P10635); experiment: Inhibition of human CYP2D6; format: ADME
Cytochrome P450 2D6, sequence (P10635 whole entry): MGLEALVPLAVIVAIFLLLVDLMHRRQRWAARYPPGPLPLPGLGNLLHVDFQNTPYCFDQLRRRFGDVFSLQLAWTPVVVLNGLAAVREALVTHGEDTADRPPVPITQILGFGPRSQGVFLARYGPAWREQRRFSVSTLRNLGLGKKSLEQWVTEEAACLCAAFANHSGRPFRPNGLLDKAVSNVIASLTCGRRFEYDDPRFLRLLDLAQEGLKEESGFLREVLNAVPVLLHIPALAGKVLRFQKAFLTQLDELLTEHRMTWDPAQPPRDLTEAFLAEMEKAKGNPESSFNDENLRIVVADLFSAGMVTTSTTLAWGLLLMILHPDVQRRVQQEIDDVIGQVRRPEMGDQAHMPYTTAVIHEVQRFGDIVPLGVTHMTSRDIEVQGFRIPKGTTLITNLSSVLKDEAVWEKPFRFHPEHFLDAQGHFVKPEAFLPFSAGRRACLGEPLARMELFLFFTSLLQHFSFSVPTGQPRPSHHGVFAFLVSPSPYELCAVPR

Cytochrome P450 1A2 = target: T2, Cytochrome P450 1A2 (Homo sapiens, UniProt P05177); experiment: Inhibition of human CYP1A2; format: ADME
T2 sequence (P05177 whole entry): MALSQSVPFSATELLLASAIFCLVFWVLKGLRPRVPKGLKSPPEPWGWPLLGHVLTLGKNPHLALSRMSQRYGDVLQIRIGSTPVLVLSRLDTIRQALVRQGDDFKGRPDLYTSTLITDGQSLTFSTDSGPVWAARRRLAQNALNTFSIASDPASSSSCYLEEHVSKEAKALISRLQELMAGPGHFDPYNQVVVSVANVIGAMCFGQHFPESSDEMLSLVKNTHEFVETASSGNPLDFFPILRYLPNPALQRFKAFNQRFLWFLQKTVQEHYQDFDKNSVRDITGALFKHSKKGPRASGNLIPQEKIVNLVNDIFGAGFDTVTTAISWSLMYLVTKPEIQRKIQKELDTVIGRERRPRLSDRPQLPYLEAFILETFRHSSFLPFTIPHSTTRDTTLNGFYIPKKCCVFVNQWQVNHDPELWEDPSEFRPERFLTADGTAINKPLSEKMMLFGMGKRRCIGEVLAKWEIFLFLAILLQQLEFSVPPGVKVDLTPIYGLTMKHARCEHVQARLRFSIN

[20] = Ratio of drug level in liver to plasma in diet induced obese mouse administered via oral gavage; format: ADME; conditions: liver and plasma
[21] = Stability in human microsomes assessed as parent compound remaining after 30 mins; format: ADME, Microsome; conditions: read-out: Stability
[22] = Stability in mouse microsomes assessed as parent compound remaining after 30 mins; format: ADME, Microsome; conditions: read-out: Stability
[23] = Stability in rat microsomes assessed as parent compound remaining after 30 mins; format: ADME, Microsome; conditions: read-out: Stability
[24] = Stability in cynomolgus monkey microsomes assessed as parent compound remaining after 30 mins; format: ADME, Macaca fascicularis, Microsome; conditions: read-out: Stability
hERG (KCNH2) [25] = target: T3, hERG (KCNH2) (Homo sapiens, UniProt Q12809); experiment: Inhibition of human ERG at 10 uM by whole-cell patch clamp method relative to control
T3 sequence (Q12809 whole entry): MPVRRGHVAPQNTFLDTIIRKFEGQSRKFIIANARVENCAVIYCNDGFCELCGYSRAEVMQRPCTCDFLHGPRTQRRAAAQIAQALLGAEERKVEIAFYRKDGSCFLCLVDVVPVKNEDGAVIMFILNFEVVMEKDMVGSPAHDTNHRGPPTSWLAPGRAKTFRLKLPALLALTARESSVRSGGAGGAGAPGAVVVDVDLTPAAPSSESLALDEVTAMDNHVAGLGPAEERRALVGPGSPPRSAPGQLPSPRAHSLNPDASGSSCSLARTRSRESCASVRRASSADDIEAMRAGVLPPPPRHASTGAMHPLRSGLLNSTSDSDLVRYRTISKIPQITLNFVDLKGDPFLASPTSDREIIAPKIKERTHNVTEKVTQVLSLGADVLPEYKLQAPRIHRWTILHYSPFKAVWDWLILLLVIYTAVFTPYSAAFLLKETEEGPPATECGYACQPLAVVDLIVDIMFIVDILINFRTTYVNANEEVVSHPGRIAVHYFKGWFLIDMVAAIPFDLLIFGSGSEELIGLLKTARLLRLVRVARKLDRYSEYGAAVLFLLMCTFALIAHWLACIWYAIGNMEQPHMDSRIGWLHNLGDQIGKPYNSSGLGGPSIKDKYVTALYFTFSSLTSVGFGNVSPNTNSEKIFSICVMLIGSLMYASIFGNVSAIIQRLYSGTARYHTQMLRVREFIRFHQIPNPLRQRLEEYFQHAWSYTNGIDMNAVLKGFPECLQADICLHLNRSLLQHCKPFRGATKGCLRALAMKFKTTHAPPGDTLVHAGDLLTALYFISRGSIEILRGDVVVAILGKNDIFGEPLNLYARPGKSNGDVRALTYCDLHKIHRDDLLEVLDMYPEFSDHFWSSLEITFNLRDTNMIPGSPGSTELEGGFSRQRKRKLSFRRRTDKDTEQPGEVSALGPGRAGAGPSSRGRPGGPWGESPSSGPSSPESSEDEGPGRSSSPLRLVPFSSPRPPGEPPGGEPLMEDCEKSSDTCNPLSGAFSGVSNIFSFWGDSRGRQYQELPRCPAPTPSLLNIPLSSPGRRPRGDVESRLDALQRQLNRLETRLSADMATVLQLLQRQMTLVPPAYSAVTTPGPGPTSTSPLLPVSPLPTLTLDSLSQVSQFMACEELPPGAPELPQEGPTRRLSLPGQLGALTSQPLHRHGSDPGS

hERG (KCNH2) [26] = target: T3, hERG (KCNH2); experiment: Inhibition of human ERG at 30 uM by whole-cell patch clamp method relative to control
[27] = Genotoxicity in Escherichia coli by SOS chromotest; format: toxicity
[28] = Genotoxicity in Salmonella typhimurium by Ames test; format: toxicity; conditions: salmonella enterica subsp. enterica serovar typhimurium
[29] = Toxicity in mouse up to 100 mg/kg, po administered as single dose; format: organism-based; conditions: in vivo
[30] = Toxicity in cynomolgus monkey assessed as emesis up to 100 mg/kg, po administered as single dose; format: organism-based, Macaca fascicularis; conditions: in vivo
[31] = Efflux ratio of permeability from basolateral to apical side over apical to basolateral side in human Caco2 cells at 3 uM; conditions: caco-2, 3 µM
[32] = Aqueous solubility of the compound at pH 6.5 using crystalline sample; format: physicochemical
[33] = Aqueous solubility of the compound at pH 1 using crystalline sample; format: physicochemical
[34] = Stability of the compound in aqueous buffer at pH 1.1 to pH 7.4 at 40 degC measured after 1 week; format: physicochemical; conditions: pH 1.1, 168 h
[35] = Stability of the compound at 50 degC measured after 12 weeks using crystalline solid sample; format: physicochemical; conditions: 2016 h
[36] = Stability of the compound under high intensity light/UV light measured after 12 weeks using crystalline solid sample; format: physicochemical; conditions: 2016 h
[37] = Stability of the compound in solid state; format: physicochemical
[38] = Stability of the compound in oxidative solution; format: physicochemical
[39] = Stability of the compound in hydrolytic solution; format: physicochemical

Ki [1]: 0.9 nM
IC50 [2]: 600 nM
Ki [2]: 380 nM
EC50 [3]: > 50000 nM
bioavailability [9]: 44%
Kp [10]: 2.5
Vd [11]: 1.2 L/kg
Vd [12]: 2.3 L/kg
clearance [13]: 2.3 mL/min/kg
clearance [14]: 1.2 mL/min/kg
bioavailability [15]: 100%
Papp [16]: > 50 ×10⁻⁶ cm/s
fraction unbound [17]: 0.15
fraction unbound [18]: 0.16
fraction unbound [19]: 0.13
IC50 (Cytochrome P450 3A4): > 30000 nM
IC50 (Cytochrome P450 2C9): > 30000 nM
IC50 (Cytochrome P450 2C19): > 30000 nM
IC50 (Cytochrome P450 2D6): > 30000 nM
IC50 (Cytochrome P450 1A2): > 30000 nM
Kp [20]: 3.5
remaining at 0.5 h [21]: 96 to 100%
remaining at 0.5 h [22]: 96 to 100%
remaining at 0.5 h [23]: 96 to 100%
remaining at 0.5 h [24]: 96 to 100%
Ratio [31]: < 2
SMILES: CC(C)(O)c1cccn2c(C3(c4ccc(Cl)cc4)CC3)nnc12 [BMS-823778 FREE BASE]
Ki [4]: 7 nM
ED50 (Mus musculus [5]): 34 mg/kg
ED50 (Cynomolgus monkey): 0.6 mg/kg
Ratio ED50 [6]: 57
ED50 (Mus musculus [7]): 5.2 mg/kg
Ratio ED50 (Mus musculus [8]): 6.5
inhibition at 10 µM (hERG (KCNH2) [25]): 19.8%
inhibition at 30 µM (hERG (KCNH2) [26]): 31.2%
Activity [27]: Non-Toxic
Activity [28]: Non-Toxic
Activity [29]: Non-Toxic
Activity [30]: Toxic

solubility thermodynamic [32]: 0.5 mg/mL
solubility thermodynamic [33]: 220 mg/mL
Stability [34]: Stable
Stability [35]: Stable
Stability [36]: Stable
Stability [37]: Stable
Stability [38]: Stable
Stability [39]: Stable
SMILES: CC(C)(O)c1cccn2c(C3(c4ccc(Cl)cc4)CC3)nnc12.Cl [BMS-823778]
